Test results taken from ChEMBL document CHEMBL3352053, “New silibinin glyco-conjugates: synthesis and evaluation of antioxidant properties” (Bioorg Med Chem Lett, 2014).

Columns and labels:
[1] = Antioxidant activity assessed as DPPH radical scavenging activity after 10 mins; assay type: physicochemical
Method in brief: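 Freshly prepared DPPH solution in test tubes; analogue solutions (1 mM–1 µM) added to a final volume of 2.25 mL. Absorbance read at 515 nm after 10 min. References prepared as 1 mM methanol stocks. IC50 calculated from at least three independent experiments.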

[2] = Toxicity in human MKN28 cells assessed as cell viability at 10 to 200 uM after 48 hrs by MTT assay; assay type: cell-based, MKN-28; details: read-out: Activity
Method in brief: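 MKN28 cells incubated under basal conditions with compounds (10–200 µM) for 1–48 h, with serum-free medium as control. Viability read by MTT assay. Mean ± SD from three separate experiments run in duplicate.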

[3] = Inhibition of xanthine oxidase in human MKN28 cells assessed as inhibition of xanthine oxidase-induced cell damage by measuring cell viability at 10 to 200 uM after 48 hrs by MTT assay; assay type: cell-based; details: mkn-28, 48 h
Method in brief: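 MKN28 cells pre-incubated with compounds (10–200 µM) for 1–48 h, washed, then exposed for 2 h to xanthine (1 mM) plus xanthine oxidase to induce oxidative stress. Controls were serum-free medium alone, and serum-free medium followed by X–XO. Viability read by MTT assay. Mean ± SD from three separate experiments run in duplicate.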

Structure (SMILES) | IC50 [1] [µM] | viability at 48 h, up to 200 µM [2] [%] | Activity [3] [%]
COc1cc([C@H]2Oc3cc(-c4oc5cc(O)cc(O)c5c(=O)c4O)ccc3O[C@@H]2CO)ccc1O | 27 | – | –
COc1cc([C@H]2Oc3cc([C@H]4Oc5cc(O)cc(O)c5C(=O)[C@@H]4O)ccc3O[C@H]2COP(=O)([O-])OC2O[C@H](CO)[C@H](OC3O[C@H](CO)[C@H](O)[C@H](O)[C@H]3O)[C@H](O)[C@H]2O)ccc1O.[Na+] (stereo partly specified) | 155 | 91.8 | 48.4
COc1cc(C2Oc3cc([C@H]4Oc5cc(O)cc(O)c5C(=O)[C@@H]4O)ccc3OC2CO)ccc1O (stereo partly specified) [SILIBININ] | 392 | 45.3 | 42.4

The next lines start with results.

IC50 [1] [µM] | Structure (SMILES) | viability at 48 h, up to 200 µM [2] [%] | Activity [3] [%]
302 | COc1cc([C@H]2Oc3cc([C@H]4Oc5cc(O)cc(O)c5C(=O)[C@@H]4O)ccc3O[C@H]2COP(=O)([O-])OC2O[C@H](CO)[C@@H](O)[C@H](O)[C@H]2O)ccc1O.[Na+] (stereo partly specified) | 89.2 | 42.7
108 | COc1cc([C@H]2Oc3cc([C@H]4Oc5cc(O)cc(O)c5C(=O)[C@@H]4O)ccc3O[C@H]2COP(=O)([O-])OC2O[C@H](CO)[C@@H](O)[C@H](O)[C@@H]2O)ccc1O.[Na+] (stereo partly specified) | 89.5 | 42.3
233 | COc1cc([C@H]2Oc3cc([C@H]4Oc5cc(O)cc(O)c5C(=O)[C@@H]4O)ccc3O[C@H]2COP(=O)([O-])OC2O[C@H](CO)[C@H](O)[C@H](O)[C@H]2O)ccc1O.[Na+] (stereo partly specified) | 84.1 | 42.8
